Results reported in ChEMBL document CHEMBL3351861, “New synthetic sulfone derivatives inhibit growth, adhesion and the leucine arylamidase APE2 gene expression of Candida albicans in vitro” (2015).
≈ marks a conversion by molar mass, not a printed value.

Tests used:
Candida albicans [1] = assay: Antifungal activity against Candida albicans CAI4 expressing delta-efg1 gene assessed as growth inhibition at 0.5 ug/ml by CLSI M27-A3 method; assay type: functional; conditions: read-out: GI
Summary of the method: (§1)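 CLSI M27-A3 broth microdilution in RPMI, read after 48 h. Strains pre-grown 18 h in YEPD at 30°C. Final inoculum 0.5×10^2–2.5×10^3 cells/ml. Two-fold dilutions in RPMI came from a 1600 µg/ml stock in water with 9% DMSO; final DMSO was 0.09%. OD405 read, % inhibition = 100 − (CTW−SCW)/(GCW−SCW). Triplicate on three occasions, mean±SD.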

Candida albicans [2] = assay: Inhibition of cell adhesion of compound pre-treated Candida albicans SC5314 to human Caco2 cells assessed as cell adhesion level at 16 ug/ml pre-incubated for 18 hrs by colony counting method (reference value: 1.1 +/- 1.1%); assay type: functional, Caco-2; parameters: scale not given: the % may be the effect or the level left
Candida albicans [3] = assay: Antifungal activity against Candida albicans CAI4 expressing delta-efg1 gene assessed as growth inhibition at 4 ug/ml by CLSI M27-A3 method; assay type: functional; conditions: read-out: GI
Summary of the method: (§2)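 CLSI M27-A3 broth microdilution in RPMI. Final inoculum 0.5×10^2 to 2.5×10^3 cells/ml. Seven two-fold concentrations from 0.25 to 16 µg/ml, with DMSO held at 0.09% (v/v) in all wells. Compound-free growth controls and sterility controls are run for each strain. […] Triplicate on three occasions.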

Candida albicans [4] = assay: Inhibition of cell adhesion of compound pre-treated Candida albicans 90028 to human Caco2 cells assessed as cell adhesion level at 16 ug/ml pre-incubated for 18 hrs by colony counting method (reference value: 1.58 +/- 0.67%); assay type: functional, Caco-2; parameters: scale not given: the % may be the effect or the level left
Candida albicans [5] = assay: Antifungal activity against Candida albicans CAI4 expressing delta-cph1 (CPH1) gene assessed as growth inhibition at 1 ug/ml by CLSI M27-A3 method; assay type: functional; conditions: read-out: GI; summary of the method: as §1
Candida albicans [6] = assay: Antifungal activity against Candida albicans CAI4 expressing delta-cph1/delta-efg1 (EFG1) gene assessed as growth inhibition at 4 ug/ml by CLSI M27-A3 method; assay type: functional; conditions: read-out: GI; summary of the method: as §1
Candida albicans [7] = assay: Antifungal activity against Candida albicans CAI4 expressing delta-cph1 gene assessed as growth inhibition at 0.25 ug/ml by CLSI M27-A3 method; assay type: functional; conditions: read-out: GI; summary of the method: as §1
Candida albicans [8] = assay: Inhibition of cell adhesion of compound pre-treated Candida albicans CAI4 expressing delta-cph1 gene to human Caco2 cells assessed as cell adhesion level at 2 ug/ml pre-incubated for 18 hrs by colony counting method (reference value: 1.6 +/- 0.65%); assay type: functional, Caco-2; parameters: scale not given: the % may be the effect or the level left
Candida albicans [9] = assay: Inhibition of cell adhesion of compound pre-treated Candida albicans CAI4 expressing delta-cph1 (CPH1) gene to human Caco2 cells assessed as cell adhesion level at 8 ug/ml pre-incubated for 18 hrs by colony counting method (reference value: 5.37 +/- 12.4%); assay type: functional, Caco-2; parameters: scale not given: the % may be the effect or the level left
Candida albicans [10] = assay: Antifungal activity against Candida albicans CAI4 expressing delta-cph1/delta-efg1 (EFG1) gene assessed as growth inhibition at 0.5 ug/ml by CLSI M27-A3 method; assay type: functional; conditions: read-out: GI; summary of the method: as §1
Candida albicans [11] = assay: Antifungal activity against Candida albicans CAI4 expressing delta-efg1 (EFG1) gene assessed as growth inhibition at 8 ug/ml by CLSI M27-A3 method; assay type: functional; conditions: read-out: GI; summary of the method: as §1
Candida albicans [12] = assay: Antifungal activity against Candida albicans CAI4 expressing delta-cph1 gene assessed as growth inhibition at 0.5 ug/ml by CLSI M27-A3 method; assay type: functional; conditions: read-out: GI; summary of the method: as §1
Candida albicans [13] = assay: Antifungal activity against Candida albicans CAI4 expressing delta-cph1 (CPH1) gene assessed as growth inhibition at 4 ug/ml by CLSI M27-A3 method; assay type: functional; conditions: read-out: GI; summary of the method: as §1
Candida albicans [14] = assay: Antifungal activity against Candida albicans CAI4 expressing delta-efg1 (EFG1) gene assessed as growth inhibition at 0.25 ug/ml by CLSI M27-A3 method; assay type: functional; conditions: read-out: GI; summary of the method: as §1
Candida albicans [15] = assay: Antifungal activity against Candida albicans CAI4 expressing delta-cph1 gene assessed as growth inhibition at 16 ug/ml by CLSI M27-A3 method; assay type: functional; conditions: read-out: GI; summary of the method: as §1
Candida albicans [16] = assay: Antifungal activity against Candida albicans CAI4 expressing delta-efg1 gene assessed as growth inhibition at 0.25 ug/ml by CLSI M27-A3 method; assay type: functional; conditions: read-out: GI; summary of the method: as §1
Candida albicans [17] = assay: Antifungal activity against Candida albicans CAI4 expressing delta-cph1/delta-efg1 (EFG1) gene assessed as growth inhibition at 16 ug/ml by CLSI M27-A3 method; assay type: functional; conditions: read-out: GI; summary of the method: as §1
Candida albicans [18] = assay: Antifungal activity against Candida albicans CAI4 expressing delta-efg1 gene assessed as growth inhibition at by CLSI M27-A3 method; assay type: functional; summary of the method: as §2
Candida albicans [19] = assay: Inhibition of cell adhesion of compound pre-treated Candida albicans CAI4 expressing delta-efg1 gene to human Caco2 cells assessed as cell adhesion level at 16 ug/ml pre-incubated for 18 hrs by colony counting method (reference value: 2.1 +/- 3.52%); assay type: functional, Caco-2; parameters: scale not given: the % may be the effect or the level left
Candida albicans [20] = assay: Antifungal activity against Candida albicans CAI4 expressing delta-cph1 (CPH1) gene assessed as growth inhibition at 0.5 ug/ml by CLSI M27-A3 method; assay type: functional; conditions: read-out: GI; summary of the method: as §1
Candida albicans [21] = assay: Antifungal activity against Candida albicans CAI4 expressing delta-cph1 gene assessed as growth inhibition at 2 ug/ml by CLSI M27-A3 method; assay type: functional; conditions: read-out: GI; summary of the method: as §1
Candida albicans [22] = assay: Antifungal activity against Candida albicans CAI4 expressing delta-cph1/delta-efg1 gene assessed as growth inhibition at 2 ug/ml by CLSI M27-A3 method; assay type: functional; conditions: read-out: GI; summary of the method: as §1
Candida albicans [23] = assay: Antifungal activity against Candida albicans CAI4 expressing delta-cph1 (CPH1) gene assessed as growth inhibition at by CLSI M27-A3 method; assay type: functional
Candida albicans [24] = assay: Antifungal activity against Candida albicans CAI4 expressing delta-cph1/delta-efg1 gene assessed as growth inhibition at 0.5 ug/ml by CLSI M27-A3 method; assay type: functional; conditions: read-out: GI; summary of the method: as §1
Candida albicans [25] = assay: Antifungal activity against Candida albicans CAI4 expressing delta-cph1 (CPH1) gene assessed as growth inhibition at 16 ug/ml by CLSI M27-A3 method; assay type: functional; conditions: read-out: GI; summary of the method: as §1
Candida albicans [26] = assay: Antifungal activity against Candida albicans CAI4 expressing delta-efg1 (EFG1) gene assessed as growth inhibition at 0.5 ug/ml by CLSI M27-A3 method; assay type: functional; conditions: read-out: GI; summary of the method: as §1
Candida albicans [27] = assay: Antifungal activity against Candida albicans 90028 assessed as growth inhibition at 0.5 ug/ml by CLSI M27-A3 method; assay type: functional; conditions: read-out: GI; summary of the method: as §1
Candida albicans [28] = assay: Antifungal activity against Candida albicans CAI4 expressing delta-efg1 (EFG1) gene assessed as growth inhibition at 1 ug/ml by CLSI M27-A3 method; assay type: functional; conditions: read-out: GI; summary of the method: as §1
Candida albicans [29] = assay: Antifungal activity against Candida albicans 90028 assessed as growth inhibition at 1 ug/ml by CLSI M27-A3 method; assay type: functional; conditions: read-out: GI; summary of the method: as §1
Candida albicans [30] = assay: Antifungal activity against Candida albicans CAI4 expressing delta-efg1 (EFG1) gene assessed as growth inhibition at 4 ug/ml by CLSI M27-A3 method; assay type: functional; conditions: read-out: GI; summary of the method: as §1
Candida albicans [31] = assay: Antifungal activity against Candida albicans CAI4 expressing delta-cph1/delta-efg1 gene assessed as growth inhibition at 16 ug/ml by CLSI M27-A3 method; assay type: functional; conditions: read-out: GI; summary of the method: as §1
Candida albicans [32] = assay: Inhibition of cell adhesion of compound pre-treated Candida albicans CAI4 expressing delta-efg1 gene to human Caco2 cells assessed as cell adhesion level at 2 ug/ml pre-incubated for 18 hrs by colony counting method (reference value: 2.1 +/- 3.52%); assay type: functional, Caco-2; parameters: scale not given: the % may be the effect or the level left

Row | SMILES | inhibition of growth at 0.5 µg/mL (Candida albicans [1]) [%] | Activity (Candida albicans [2]) [%] | inhibition of growth at 4 µg/mL (Candida albicans [3]) [%] | Activity (Candida albicans [4]) [%] | inhibition of growth at 1 µg/mL (Candida albicans [5]) [%] | inhibition of growth at 4 µg/mL (Candida albicans [6]) [%] | inhibition of growth at 0.25 µg/mL (Candida albicans [7]) [%] | Activity (Candida albicans [8]) [%] | Activity (Candida albicans [9]) [%] | inhibition of growth at 0.5 µg/mL (Candida albicans [10]) [%] | inhibition of growth at 8 µg/mL (Candida albicans [11]) [%] | inhibition of growth at 0.5 µg/mL (Candida albicans [12]) [%] | inhibition of growth at 4 µg/mL (Candida albicans [13]) [%] | inhibition of growth at 0.25 µg/mL (Candida albicans [14]) [%] | inhibition of growth at 16 µg/mL (Candida albicans [15]) [%] | inhibition of growth at 0.25 µg/mL (Candida albicans [16]) [%] | inhibition of growth at 16 µg/mL (Candida albicans [17]) [%] | MIC90 (Candida albicans [18]) [µg/mL] | Activity (Candida albicans [19]) [%] | inhibition of growth at 0.5 µg/mL (Candida albicans [20]) [%] | other results
1 | NNc1ccc(S(=O)(=O)C(Cl)(Br)Br)cc1[N+](=O)[O-] | 97.9 | 0.8 | 100 | 1.6 | 98.8 | 99.1 | 20 | 0.51 | 0.9 | 98.8 | 99.8 | 96.6 | 99.1 | 98.6 | 100 | 70.8 | 100 | 4 (≈ 9.45 µM) | 0.81 | 98.8 | inhibition of growth at 2 µg/mL (Candida albicans [21]): 100%; inhibition of growth at 2 µg/mL (Candida albicans [22]): 100%; MIC90 (Candida albicans [23]): 4 µg/mL (≈ 9.45 µM); inhibition of growth at 0.5 µg/mL (Candida albicans [24]): 97%; inhibition of growth at 16 µg/mL (Candida albicans [25]): 99.8%; inhibition of growth at 0.5 µg/mL (Candida albicans [26]): 98.8%; inhibition of growth at 0.5 µg/mL (Candida albicans [27]): 81.8%; inhibition of growth at 1 µg/mL (Candida albicans [28]): 98.8%; inhibition of growth at 1 µg/mL (Candida albicans [29]): 97.4%; inhibition of growth at 4 µg/mL (Candida albicans [30]): 99.3%; inhibition of growth at 16 µg/mL (Candida albicans [31]): 100%; Activity (Candida albicans [32]): 1.32%
2 | O=[N+]([O-])c1cc(S(=O)(=O)C(Cl)(Cl)Br)ccc1Cl | 98.7 | 0.71 | 99 | 0.68 | 98.7 | 99.5 | 97.4 | 0.43 | 2.78 | 98.8 | 99.4 | 97.4 | 99.7 | 99 | 99.6 | 98.4 | 99.8 | 16 (≈ 41.7 µM) | 0.99 | 97.1 | inhibition of growth at 2 µg/mL (Candida albicans [21]): 98.9%; inhibition of growth at 2 µg/mL (Candida albicans [22]): 98.8%; MIC90 (Candida albicans [23]): 16 µg/mL (≈ 41.7 µM); inhibition of growth at 0.5 µg/mL (Candida albicans [24]): 98.6%; inhibition of growth at 16 µg/mL (Candida albicans [25]): 99.8%; inhibition of growth at 0.5 µg/mL (Candida albicans [26]): 99%; inhibition of growth at 0.5 µg/mL (Candida albicans [27]): 98.7%; inhibition of growth at 1 µg/mL (Candida albicans [28]): 99.2%; inhibition of growth at 1 µg/mL (Candida albicans [29]): 98.8%; inhibition of growth at 4 µg/mL (Candida albicans [30]): 99.3%; inhibition of growth at 16 µg/mL (Candida albicans [31]): 99.5%; Activity (Candida albicans [32]): 0.9%
3 | O=[N+]([O-])c1cc(S(=O)(=O)C(Cl)Cl)ccc1Cl | 99.4 | 0.68 | 99.5 | 1.19 | 98.8 | 99.3 | 97.7 | 0.8 | 0.71 | 99 | 98.9 | 99.1 | 98.7 | 95.2 | 99.6 | 99.1 | 99.4 | 16 (≈ 52.5 µM) | 1.06 | 96.7 | inhibition of growth at 2 µg/mL (Candida albicans [21]): 99%; inhibition of growth at 2 µg/mL (Candida albicans [22]): 99.1%; MIC90 (Candida albicans [23]): 16 µg/mL (≈ 52.5 µM); inhibition of growth at 0.5 µg/mL (Candida albicans [24]): 99.1%; inhibition of growth at 16 µg/mL (Candida albicans [25]): 99.4%; inhibition of growth at 0.5 µg/mL (Candida albicans [26]): 95.4%; inhibition of growth at 0.5 µg/mL (Candida albicans [27]): 99.1%; inhibition of growth at 1 µg/mL (Candida albicans [28]): 96%; inhibition of growth at 1 µg/mL (Candida albicans [29]): 99.2%; inhibition of growth at 4 µg/mL (Candida albicans [30]): 98.5%; inhibition of growth at 16 µg/mL (Candida albicans [31]): 99.7%; Activity (Candida albicans [32]): 1.1%
